From ChEMBL document CHEMBL4428066, “Small Molecule Reversible Inhibitors of Bruton's Tyrosine Kinase (BTK): Structure-Activity Relationships Leading to the Identification of 7-(2-Hydroxypropan-2-yl)-4-[2-methyl-3-(4-oxo-3,4-dihydroquinazolin-3-yl)phenyl]-9H-carbazole-1-carboxamide (BMS-935177)” (J Med Chem, 2016)
Calls of active or inactive are those of the source. The rule behind the calls is not given here.

Tests used:
[1] = molecular target: Tyrosine-protein kinase ITK/TSK (Homo sapiens, UniProt Q08881); test: Inhibition of partial length human ITK expressed in bacterial system
[2] = molecular target: Tyrosine-protein kinase Lyn (Homo sapiens, UniProt P07948); test: Inhibition of partial length human LYN expressed in bacterial system
[3] = Cmax in Beagle dog plasma at 2 mg/kg, administered through oral gavage after 0.25 to 48 hrs by LC/MS/MS analysis; type: ADME, organism-based, Canis lupus familiaris; set-up: dose 2 mg/kg, route oral
Mus musculus [4] = test: Antiarthritic activity in DBA/1 mouse model of collagen-induced arthritis inflammation assessed as protection against fusion of small bones dosed daily and orally beginning on day of primary immunization by microcomputed tomography imaging analysis; type: functional, organism-based
Mus musculus [5] = test: Antiarthritic activity in DBA/1 mouse model of collagen-induced arthritis inflammation assessed as inhibition of bone resorption end points dosed daily and orally beginning on day of primary immunization by micro-CT analysis; type: functional, organism-based
[6] = AUC in Beagle dog plasma at 2 mg/kg, administered through oral gavage after 0.25 to 48 hrs by LC/MS/MS analysis; type: ADME, organism-based, Canis lupus familiaris; set-up: time 0.25-48 hr, dose 2 mg/kg, route oral
[7] = molecular target: Tyrosine-protein kinase Tec (Homo sapiens, UniProt P42680); test: Inhibition of partial length human TEC expressed in bacterial system
Cytochrome P450 2D6 = Cytochrome P450 2D6 (Homo sapiens, UniProt P10635); test: Inhibition of human liver microsomes CYP2D6 after 30 mins in presence of NADPH; type: ADME
Mus musculus [8] = test: Antiarthritic activity in DBA/1 mouse model of collagen-induced arthritis inflammation assessed reduction in incidence of clinically evident disease dosed daily and orally beginning on day of primary immunization; type: functional, organism-based
[9] = Oral bioavailability in Beagle dog at 2 mg/kg after 0.25 to 48 hrs by LC/MS/MS analysis; type: ADME, organism-based, Canis lupus familiaris; settings: in vivo
Cytochrome P450 2B6 = Cytochrome P450 2B6 (Homo sapiens, UniProt P20813); test: Inhibition of human liver microsomes CYP2B6 after 30 mins in presence of NADPH; type: ADME
[10] = Half life in cynomolgus monkey plasma at 2 mg/kg, iv through bolus administration after 0.167 to 48 hrs by LC/MS/MS analysis; type: ADME, organism-based, Macaca fascicularis
[11] = Cmax in cynomolgus monkey plasma at 2 mg/kg, administered through oral gavage after 0.25 to 48 hrs by LC/MS/MS analysis; type: ADME, organism-based, Macaca fascicularis; set-up: dose 2 mg/kg, route oral
Mus musculus [12] = test: Time required for plasma concentration to reach above in vitro BCR/IgM/IgG-stimulated CD69 expression mouse whole blood IC50 in DBA/1 mouse CIA model at 20 mg/kg administered daily through oral gavage starting on day of primary immunization; type: ADME, organism-based; settings: in vivo
[13] = Plasma clearance in Sprague-Dawley rat at 2 mg/kg, iv through bolus administration by LC/MS/MS analysis; type: ADME, organism-based
[14] = Plasma clearance in cynomolgus monkey at 2 mg/kg, iv through bolus administration after 0.167 to 48 hrs by LC/MS/MS analysis; type: ADME, organism-based, Macaca fascicularis
[15] = Volume of distribution in steady state in cynomolgus monkey at 2 mg/kg, iv through bolus administration after 0.167 to 48 hrs by LC/MS/MS analysis; type: ADME, organism-based, Macaca fascicularis; settings: in vivo, read-out: Vdss
[16] = AUC in Sprague-Dawley rat plasma at 5 mg/kg, administered through oral gavage by LC/MS/MS analysis; type: ADME, organism-based
Mus musculus [17] = test: Antiarthritic activity in DBA/1 mouse model of collagen-induced arthritis inflammation assessed as protection against pitting dosed daily and orally beginning on day of primary immunization by microcomputed tomography imaging analysis; type: functional, organism-based
[18] = Cmax in mouse plasma at 5 mg/kg, administered through oral gavage after 0.25 to 24 hrs by LC/MS/MS analysis; type: ADME, organism-based; set-up: dose 5 mg/kg, route oral
[19] = Half life in Beagle dog plasma at 2 mg/kg, iv through bolus administration after 0.167 to 48 hrs by LC/MS/MS analysis; type: ADME, organism-based, Canis lupus familiaris
[20] = Oral bioavailability in mouse at 5 mg/kg after 0.25 to 24 hrs by LC/MS/MS analysis; type: ADME, organism-based; settings: in vivo
Mus musculus [21] = test: Antiarthritic activity in DBA/1 mouse model of collagen-induced arthritis inflammation assessed as inhibition of inflammation dosed daily and orally beginning on day of primary immunization by H and E staining based microscopy; type: functional, organism-based
Mus musculus [22] = test: Antiarthritic activity in DBA/1 mouse model of collagen-induced arthritis inflammation assessed reduction in disease severity dosed daily and orally beginning on day of primary immunization; type: functional, organism-based
Mus musculus [23] = test: Antiarthritic activity in Balb/C mouse model of anti-collagen antibody-induced arthritis assessed as reduction in paw clinical scores at 30 mg/kg, po dosed daily for 3 days followed by LPS challenge; type: functional, organism-based
[24] = Cmax in Sprague-Dawley rat plasma at 5 mg/kg, administered through oral gavage by LC/MS/MS analysis; type: ADME, organism-based; set-up: dose 5 mg/kg, route oral
[25] = molecular target: Proto-oncogene tyrosine-protein kinase Src (Homo sapiens, UniProt P12931); test: Inhibition of partial length human SRC expressed in bacterial system
Mus musculus [26] = test: Antiarthritic activity in DBA/1 mouse model of collagen-induced arthritis inflammation assessed as presence of presence of recognizable small individual bones at foot and ankle at 20 mg/kg, po dosed daily beginning on day of primary immunization by microcomputed tomography imaging analysis; type: functional, organism-based
[27] = Oral bioavailability in cynomolgus monkey at 2 mg/kg after 0.25 to 48 hrs by LC/MS/MS analysis; type: ADME, organism-based, Macaca fascicularis; settings: in vivo
Mus musculus [28] = test: Time required for plasma concentration to reach above in vitro BCR-stimulated CD69 expression IC50 in Balb/C mouse KLH antibody response model at 5 to 45 mg/kg, po qd for 14 days; type: ADME, organism-based; settings: in vivo, 336 h
[29] = Volume of distribution in steady state in Beagle dog at 2 mg/kg, iv through bolus administration after 0.167 to 48 hrs by LC/MS/MS analysis; type: ADME, organism-based, Canis lupus familiaris; settings: in vivo, read-out: Vdss
Mus musculus [30] = test: Antiarthritic activity in DBA/1 mouse model of collagen-induced arthritis inflammation assessed as presence of smooth bone surface at 20 mg/kg, po dosed daily beginning on day of primary immunization by microcomputed tomography imaging analysis; type: functional, organism-based
[31] = molecular target: Cytoplasmic tyrosine-protein kinase BMX (Homo sapiens, UniProt P51813); test: Inhibition of full length human BMX expressed in bacterial system
[32] = molecular target: Tyrosine-protein kinase Blk (Homo sapiens, UniProt P51451); test: Inhibition of BLK (unknown origin) expressed in bacterial system
[33] = Tmax in Beagle dog plasma at 2 mg/kg, administered through oral gavage after 0.25 to 48 hrs by LC/MS/MS analysis; type: ADME, organism-based, Canis lupus familiaris
[34] = molecular target: Tyrosine-protein kinase BTK (Mus musculus, UniProt P35991); test: Inhibition of BTK in mouse whole blood assessed as suppression of BCR/anti-IgM stimulated CD69 surface expression on B cells after 18 hrs by FACS analysis; type: tissue-based
Method in brief: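 Mouse whole blood stimulated through the BCR; CD69 on the B-cell surface read by FACS with gating on B cells. IC50 reported as mean ± standard deviation of three determinations.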

[35] = AUC (0 to 24 hrs) in Balb/C mouse at 10 mg/kg, po; type: ADME, organism-based; set-up: time < 24 hr, dose 10 mg/kg, route oral; settings: in vivo
Method in brief: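 Male Balb/C mice dosed orally once at 10 mg/kg in PEG300/TPGS/ethanol (90/5/5 v/v/v).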

[36] = Volume of distribution in steady state in Sprague-Dawley rat at 2 mg/kg, iv through bolus administration by LC/MS/MS analysis; type: ADME, organism-based; settings: in vivo, read-out: Vdss

Chain of Cytoplasmic tyrosine-protein kinase BMX (P51813 whole entry): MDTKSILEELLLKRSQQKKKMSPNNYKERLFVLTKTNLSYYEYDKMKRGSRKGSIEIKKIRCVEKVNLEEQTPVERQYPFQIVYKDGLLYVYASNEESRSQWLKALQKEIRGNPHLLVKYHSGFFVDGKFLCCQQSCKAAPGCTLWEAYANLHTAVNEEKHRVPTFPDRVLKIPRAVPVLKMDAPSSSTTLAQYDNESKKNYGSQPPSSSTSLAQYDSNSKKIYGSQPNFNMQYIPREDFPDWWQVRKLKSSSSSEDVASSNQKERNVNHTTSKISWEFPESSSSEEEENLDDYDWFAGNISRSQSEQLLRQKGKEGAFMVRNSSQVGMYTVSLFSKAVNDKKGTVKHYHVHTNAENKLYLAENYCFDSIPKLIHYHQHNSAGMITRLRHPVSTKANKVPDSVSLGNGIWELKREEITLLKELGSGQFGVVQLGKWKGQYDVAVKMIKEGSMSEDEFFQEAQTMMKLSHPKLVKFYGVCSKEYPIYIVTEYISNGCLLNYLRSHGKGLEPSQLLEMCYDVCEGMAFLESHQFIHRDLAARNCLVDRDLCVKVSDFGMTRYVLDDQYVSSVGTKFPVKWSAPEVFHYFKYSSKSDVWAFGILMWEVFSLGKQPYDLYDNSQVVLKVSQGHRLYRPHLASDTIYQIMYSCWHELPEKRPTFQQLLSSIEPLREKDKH
Chain of Cytochrome P450 2B6 (P20813 whole entry): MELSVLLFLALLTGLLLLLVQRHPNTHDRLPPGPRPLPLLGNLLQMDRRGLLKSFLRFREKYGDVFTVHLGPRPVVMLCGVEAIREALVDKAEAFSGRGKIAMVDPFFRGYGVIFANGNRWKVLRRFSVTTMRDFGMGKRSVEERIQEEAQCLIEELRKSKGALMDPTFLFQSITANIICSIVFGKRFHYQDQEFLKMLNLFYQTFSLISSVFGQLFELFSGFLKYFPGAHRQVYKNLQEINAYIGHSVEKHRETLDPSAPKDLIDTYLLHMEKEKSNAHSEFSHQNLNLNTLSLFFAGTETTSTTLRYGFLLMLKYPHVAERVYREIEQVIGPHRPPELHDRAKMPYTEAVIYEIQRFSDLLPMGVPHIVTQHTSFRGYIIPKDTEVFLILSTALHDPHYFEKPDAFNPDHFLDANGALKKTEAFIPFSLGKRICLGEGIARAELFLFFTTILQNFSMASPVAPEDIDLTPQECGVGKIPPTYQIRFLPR
Chain of Proto-oncogene tyrosine-protein kinase Src (P12931 2-536 limits assumed): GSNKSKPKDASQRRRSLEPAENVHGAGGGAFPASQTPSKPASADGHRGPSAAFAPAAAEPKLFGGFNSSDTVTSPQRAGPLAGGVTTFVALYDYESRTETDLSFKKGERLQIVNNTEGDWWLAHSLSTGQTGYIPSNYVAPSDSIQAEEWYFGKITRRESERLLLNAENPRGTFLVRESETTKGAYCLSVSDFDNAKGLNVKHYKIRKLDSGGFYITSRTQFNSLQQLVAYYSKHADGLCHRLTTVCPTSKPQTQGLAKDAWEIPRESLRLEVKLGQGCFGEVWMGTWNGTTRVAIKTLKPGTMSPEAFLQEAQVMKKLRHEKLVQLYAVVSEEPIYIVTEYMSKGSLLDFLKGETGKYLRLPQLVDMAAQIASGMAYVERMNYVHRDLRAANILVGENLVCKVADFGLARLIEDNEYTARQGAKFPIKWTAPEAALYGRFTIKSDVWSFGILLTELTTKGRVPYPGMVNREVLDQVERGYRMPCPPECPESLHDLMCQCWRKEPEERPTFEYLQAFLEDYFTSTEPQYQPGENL
Chain of Tyrosine-protein kinase Tec (P42680 whole entry): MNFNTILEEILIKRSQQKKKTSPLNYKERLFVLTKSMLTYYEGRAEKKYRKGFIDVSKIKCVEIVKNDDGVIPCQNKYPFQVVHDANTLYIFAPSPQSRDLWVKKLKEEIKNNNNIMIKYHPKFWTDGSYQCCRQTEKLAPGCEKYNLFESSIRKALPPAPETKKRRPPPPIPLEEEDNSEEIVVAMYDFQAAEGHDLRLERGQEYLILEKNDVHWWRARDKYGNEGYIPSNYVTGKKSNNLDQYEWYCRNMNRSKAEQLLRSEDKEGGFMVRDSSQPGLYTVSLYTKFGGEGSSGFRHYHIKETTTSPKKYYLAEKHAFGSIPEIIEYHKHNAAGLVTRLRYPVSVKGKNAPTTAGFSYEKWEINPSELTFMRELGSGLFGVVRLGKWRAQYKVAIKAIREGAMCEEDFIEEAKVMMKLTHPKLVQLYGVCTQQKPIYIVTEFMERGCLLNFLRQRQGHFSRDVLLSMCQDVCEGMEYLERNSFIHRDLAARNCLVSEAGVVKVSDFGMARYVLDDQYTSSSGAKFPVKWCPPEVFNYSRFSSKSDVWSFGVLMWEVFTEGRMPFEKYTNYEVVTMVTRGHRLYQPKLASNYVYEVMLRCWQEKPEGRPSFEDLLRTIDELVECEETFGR
Chain of Tyrosine-protein kinase Lyn (P07948 whole entry): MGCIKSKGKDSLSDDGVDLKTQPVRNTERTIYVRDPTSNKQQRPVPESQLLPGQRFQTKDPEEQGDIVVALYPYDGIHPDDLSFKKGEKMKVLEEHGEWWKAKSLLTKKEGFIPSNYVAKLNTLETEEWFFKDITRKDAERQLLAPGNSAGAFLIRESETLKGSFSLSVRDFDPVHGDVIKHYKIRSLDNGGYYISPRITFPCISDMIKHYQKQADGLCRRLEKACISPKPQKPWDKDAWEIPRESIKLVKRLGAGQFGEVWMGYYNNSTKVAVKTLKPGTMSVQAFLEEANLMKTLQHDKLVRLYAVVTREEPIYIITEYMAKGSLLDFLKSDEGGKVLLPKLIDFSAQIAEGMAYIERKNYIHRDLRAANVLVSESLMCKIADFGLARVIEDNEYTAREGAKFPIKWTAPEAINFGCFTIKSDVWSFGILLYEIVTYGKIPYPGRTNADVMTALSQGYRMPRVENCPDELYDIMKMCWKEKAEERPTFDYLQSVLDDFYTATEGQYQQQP
Chain of Tyrosine-protein kinase ITK/TSK (Q08881 whole entry): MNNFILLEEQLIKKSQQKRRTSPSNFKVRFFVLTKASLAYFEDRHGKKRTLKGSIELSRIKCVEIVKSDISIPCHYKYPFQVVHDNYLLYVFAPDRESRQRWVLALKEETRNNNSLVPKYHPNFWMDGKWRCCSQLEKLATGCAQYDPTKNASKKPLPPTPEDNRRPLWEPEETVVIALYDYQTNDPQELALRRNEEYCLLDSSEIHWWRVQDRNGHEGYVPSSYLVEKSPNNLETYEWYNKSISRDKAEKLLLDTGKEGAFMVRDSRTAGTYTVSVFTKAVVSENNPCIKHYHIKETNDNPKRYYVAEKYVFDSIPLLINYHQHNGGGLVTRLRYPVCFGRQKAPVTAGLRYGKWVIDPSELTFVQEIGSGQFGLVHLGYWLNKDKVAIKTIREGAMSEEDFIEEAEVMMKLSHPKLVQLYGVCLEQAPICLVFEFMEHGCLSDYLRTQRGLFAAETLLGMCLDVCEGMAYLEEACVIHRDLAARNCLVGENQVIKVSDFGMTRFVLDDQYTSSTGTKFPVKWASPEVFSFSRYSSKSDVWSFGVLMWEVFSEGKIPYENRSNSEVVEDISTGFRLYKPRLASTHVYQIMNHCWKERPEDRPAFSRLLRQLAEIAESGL
Chain of Cytochrome P450 2D6 (P10635 whole entry): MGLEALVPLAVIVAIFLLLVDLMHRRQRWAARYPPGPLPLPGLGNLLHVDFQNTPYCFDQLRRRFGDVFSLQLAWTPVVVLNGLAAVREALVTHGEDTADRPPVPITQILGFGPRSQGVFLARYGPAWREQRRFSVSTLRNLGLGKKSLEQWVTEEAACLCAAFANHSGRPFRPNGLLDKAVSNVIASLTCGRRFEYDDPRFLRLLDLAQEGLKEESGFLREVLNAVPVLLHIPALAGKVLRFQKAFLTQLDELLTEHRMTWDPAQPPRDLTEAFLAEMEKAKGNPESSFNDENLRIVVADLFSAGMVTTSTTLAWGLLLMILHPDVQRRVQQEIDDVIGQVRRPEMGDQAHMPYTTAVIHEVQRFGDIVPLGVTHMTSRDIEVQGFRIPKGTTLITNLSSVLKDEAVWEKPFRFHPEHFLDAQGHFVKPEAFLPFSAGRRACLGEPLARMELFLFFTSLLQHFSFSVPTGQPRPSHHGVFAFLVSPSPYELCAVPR
Chain of Tyrosine-protein kinase Blk (P51451 whole entry): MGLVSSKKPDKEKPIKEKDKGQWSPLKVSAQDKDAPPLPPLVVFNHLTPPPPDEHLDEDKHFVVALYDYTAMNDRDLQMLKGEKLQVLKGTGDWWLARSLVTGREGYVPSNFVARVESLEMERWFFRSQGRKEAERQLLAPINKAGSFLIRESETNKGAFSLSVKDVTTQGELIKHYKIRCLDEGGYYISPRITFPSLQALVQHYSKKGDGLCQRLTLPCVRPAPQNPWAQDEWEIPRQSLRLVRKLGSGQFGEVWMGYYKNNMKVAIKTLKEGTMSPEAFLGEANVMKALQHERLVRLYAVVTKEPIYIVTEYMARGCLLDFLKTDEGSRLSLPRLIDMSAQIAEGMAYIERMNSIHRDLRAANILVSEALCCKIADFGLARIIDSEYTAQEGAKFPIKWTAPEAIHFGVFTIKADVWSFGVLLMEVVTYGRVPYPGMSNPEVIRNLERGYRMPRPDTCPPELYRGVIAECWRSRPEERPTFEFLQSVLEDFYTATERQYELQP

Cc1c(-c2ccc(C(N)=O)c3[nH]c4cc(C(C)(C)O)ccc4c23)cccc1-n1cnc2ccccc2c1=O
IC50 [1]: 96 nM
IC50 [2]: 160 nM
Cmax [3]: 1200 nM
Activity (Mus musculus [4]): Dose-dependent effect
Activity (Mus musculus [5]): Active
AUC [6]: 14.2 µM·h
IC50 [7]: 13 nM
IC50 (Cytochrome P450 2D6): > 40000 nM
Activity (Mus musculus [8]): Dose-dependent effect
bioavailability [9]: 100%
IC50 (Cytochrome P450 2B6): > 40000 nM
half-life [10]: 10.6 h
Cmax [11]: 4800 nM
Time (Mus musculus [12]): 20 h
clearance [13]: 6.4 mL/min/kg
clearance [14]: 2.1 mL/min/kg
Vd [15]: 1.6 L/kg
AUC [16]: 21.2 µM·h
Activity (Mus musculus [17]): Dose-dependent effect
Cmax [18]: 3800 nM
half-life [19]: 10.4 h
bioavailability [20]: 94%
Activity (Mus musculus [21]): Active
Activity (Mus musculus [22]): Dose-dependent effect
Activity (Mus musculus [23]): Active
Cmax [24]: 2000 nM
IC50 [25]: 3190 nM
Activity (Mus musculus [26]): Active
bioavailability [27]: 100%
Time (Mus musculus [28]): 5 h
Vd [29]: 3.2 L/kg
Activity (Mus musculus [30]): Active
IC50 [31]: 24 nM
IC50 [32]: 20 nM
Tmax [33]: 1.6 h
IC50 [34]: 2060 nM
AUC(0-t) at 24 h [35]: 80 µM·h
Vd [36]: 2.6 L/kg
